How the values were obtained:
Assay type in all cases: functional
[1] = target: T1, Serotonin 3 (5-HT3) receptor (Rattus norvegicus) (UniProt P35563+Q9JJ16); experiment: The compound was evaluated for the inhibition of the von Bezold-Jarisch reflex in rat administered orally
Outline: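 Overnight-fasted rats gavaged with compound (free base in ≤1% HCl, 5 mL/kg). Urethane anesthesia 45 min later. Serotonin bolus 0.03 mg/kg iv 15 min after anesthesia. Saline-dosed rats as controls. Percent inhibition of reflex bradycardia at three doses, n ≥ 3 each. ED50 from mean values.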

[2] = target: T1, Serotonin 3 (5-HT3) receptor (Rattus norvegicus); experiment: Selectivity ratio of peroral vs intravenous delivery
[3] = target: T1, Serotonin 3 (5-HT3) receptor (Rattus norvegicus); experiment: The compound was evaluated for the inhibition of the von Bezold-Jarisch reflex in rat administered intravenously
Outline: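 Urethane-anesthetized rats; serotonin bolus 0.03 mg/kg iv (femoral vein) gives control reflex bradycardia. After heart rate returns to baseline (within 5 min), test compound iv as free base in dilute acid (≤1% HCl). Serotonin challenge repeated after 15 min. Percent inhibition of bradycardia at three doses, n ≥ 3 each. ED50 from mean values.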

Row | SMILES | ED50 [1] [mg/kg] | Ratio [2] | ED50 [3] [mg/kg]
1 | CN1C2CCC1CC(NC(=O)c1n[nH]c3ccccc13)C2 (stereo unspecified) | 0.02 | 10 | 0.002
2 | CN1C2CCC1CC(OC(=O)c1[nH]nc3ccccc13)C2 (stereo unspecified) | 0.2 | 66 | 0.003
3 | CN1C2CCCC1CC(NC(=O)c1nn(C)c3ccccc13)C2 (stereo unspecified) |  | 15 | 
4 | CN1C2CCC1CC(NC(=O)c1c3ccccc3nn1C)C2 (stereo unspecified) |  |  | > 0.01
5 | CN1[C@@H]2CC[C@H]1C[C@@H](OC(=O)c1c[nH]c3ccccc13)C2 | 0.2 | 50 | 0.004

From ChEMBL document CHEMBL1123934, “Indazoles as indole bioisosteres: synthesis and evaluation of the tropanyl ester and amide of indazole-3-carboxylate as antagonists at the serotonin 5HT3 receptor” (J Med Chem, 1987)
